Experimental data reported in PubChem BioAssay AID2648 (Johns Hopkins Ion Channel Center, 2010).
The whole screen tested about 310,000 compounds, of which about 1,100 (0.35%) were called active.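 Rule for the calls: active = fluorescence ratio B-score, a plate-corrected score, at least three library SD, with initial intensity B-score within 5 SD; inactive = the rest.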 The list comes from a sample in which actives are over-represented; it also holds similar structures and randomly drawn compounds.

What follows are compounds tested against Potassium voltage-gated channel subfamily KQT member 1 (Homo sapiens) (UniProt P51787) (assay: human KCNQ1 current enhancers – cell-based, thallium flux, high-throughput, primary screen (AID 2648)). Conditions: CHO-K1 KCNQ1, thallium flux FluxOR fluorescence, at 10 µM; active compounds read high.
Chain of Potassium voltage-gated channel subfamily KQT member 1 (Homo sapiens) (P51787 whole entry, looked up): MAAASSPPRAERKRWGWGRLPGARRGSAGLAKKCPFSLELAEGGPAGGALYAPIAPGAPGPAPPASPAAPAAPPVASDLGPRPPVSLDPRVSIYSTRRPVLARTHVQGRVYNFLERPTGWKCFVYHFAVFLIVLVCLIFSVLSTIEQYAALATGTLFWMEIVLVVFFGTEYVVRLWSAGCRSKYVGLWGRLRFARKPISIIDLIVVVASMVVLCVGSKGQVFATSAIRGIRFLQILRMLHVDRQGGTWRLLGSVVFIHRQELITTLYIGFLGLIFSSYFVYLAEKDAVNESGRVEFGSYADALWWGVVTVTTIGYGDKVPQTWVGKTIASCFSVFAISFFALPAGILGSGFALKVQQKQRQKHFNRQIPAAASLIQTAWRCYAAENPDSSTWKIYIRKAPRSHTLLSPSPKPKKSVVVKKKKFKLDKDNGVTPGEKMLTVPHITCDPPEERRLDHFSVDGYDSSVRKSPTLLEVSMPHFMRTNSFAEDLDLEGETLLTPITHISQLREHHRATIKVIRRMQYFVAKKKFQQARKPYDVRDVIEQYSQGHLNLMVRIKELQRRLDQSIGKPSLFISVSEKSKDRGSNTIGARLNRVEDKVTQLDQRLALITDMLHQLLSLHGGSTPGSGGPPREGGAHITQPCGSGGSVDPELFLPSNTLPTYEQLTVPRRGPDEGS
Method in brief: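 Schedule – 37 °C overnight plating, 90-min dark dye load, 20-min compound pretreatment · System – stable KCNQ1 CHO-K1 line · Probe or stimulus – thallium- and potassium-containing depolarizing buffer · Measured by – kinetic FluxOR fluorescence, 10 s baseline plus 110 s post-stimulus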
In the case of `COc1ccc(C(=O)NC(=S)NC2CCCCC2)cc1`, the B-score is reported as “inactive”.
In the case of `Cn1c2ccccc2c2cc(/C=C(\NC(=O)c3ccccc3)C(=O)NCC(=O)O)ccc21`, the B-score is reported as “inactive”.
With `COC(=O)c1sc(NC(=O)c2csc3c2CCCC3)nc1C` the B-score was “inactive”.
For `COCCNC(=O)CN1C(=O)CSc2ncccc21`, the B-score was “inactive”.
`Cc1ccc(NC2CCCN(C(=O)CCC3(C)CC3)C2)cc1C` (centres undefined) was tested, and the B-score was “inactive”.
With `CCOc1ccc(Br)cc1S(=O)(=O)Nc1cccc(S(=O)(=O)N(CC)CC)c1` the B-score was “inactive”.
With `CC(Oc1ccc2ccccc2c1)C(=O)NNC(=S)NC(=O)c1ccco1` (centres undefined) the B-score was 38 (active).
In the case of `CN(CC(=O)Nc1ccccc1C(F)(F)F)C(=O)Cc1ccccc1F`, the B-score is reported as “inactive”.
For `Cc1ccc(/C=N/NC(=O)c2cc3ccccc3cc2O)o1`, the B-score was 41 (active).
In the case of `Cc1sc(NC(=O)C2=COCCO2)c(C#N)c1C`, the B-score is reported as “inactive”.
In the case of `Cc1ccc(OS(=O)(=O)c2ccc(-c3csc(C)n3)s2)c(C)c1`, the B-score is reported as “inactive”.
With `CCCc1ccc(OCCNC(=O)c2ccco2)cc1` the B-score was “inactive”.
`CC(C)C(=O)Nc1ccc(C(=O)NNC(=O)c2cccs2)cc1` was tested, and the B-score was “inactive”.
In the case of `CC(=O)c1c(C)[nH]c(C(=O)OCC(=O)Nc2sc3c(c2C#N)CCCC3)c1C`, the B-score is reported as “inactive”.
In the case of `FC(F)(F)Oc1ccc(NC(=S)NCc2ccccc2)cc1`, the B-score is reported as “inactive”.
For `O=C(N1CCCCC1)N1CCN(C(=O)N2CCCCC2)CC1`, the B-score was 10 (active).
In the case of `CN(c1ccccn1)c1ncnc2[nH]ncc12`, the B-score is reported as “inactive”.
With `CCCCNC(=O)CN1C(=O)NC(Cc2ccccc2)(Cc2ccccc2)C1=O` the B-score was “inactive”.
In the case of `COC(=O)c1sc(NC(=S)NC(=O)c2ccc(C)cc2)nc1C`, the B-score is reported as 18 (active).
With `Cc1cccc(C(=O)NC(=S)N(C)C2CCCCC2)c1` the B-score was 16 (active).
With `CCOC(=O)c1c(NC(=O)C2(C)Cc3ccccc3C(=O)O2)sc2c1CCCC2` (centres undefined) the B-score was “inactive”.
`O=C(NC1=NCCS1)[C@H](Cc1ccccc1)N1C(=O)c2ccccc2C1=O` was tested, and the B-score was “inactive”.
With `Cc1ccc(N(CC(=O)NC2CCCCC2)C(=O)CCCC(=O)Nc2ccccn2)c(C)c1` the B-score was “inactive”.
With `COc1ccc(N(CC(=O)NCc2ccc(F)cc2)C(=O)CCC(=O)Nc2nccs2)cc1` the B-score was “inactive”.
In the case of `Cc1ccc(C(=O)NC(=S)Nc2ccccc2C)cc1`, the B-score is reported as “inactive”.
With `Cc1ccc(O)c(NC(=S)NC(=O)COc2ccc(Br)cc2)c1` the B-score was 8 (active).
In the case of `CCOC(=O)C1=C(C)Nc2sc(C(=O)c3ccc(Br)cc3)c(N)c2C1c1ccc(C(=O)OC)cc1` (centres undefined), the B-score is reported as “inactive”.
In the case of `C=CCn1c(Cn2nnc3ccccc32)nnc1SCC(=O)N/N=C/c1cc(Br)cc(OC)c1O`, the B-score is reported as “inactive”.
In the case of `Cc1cccc(NC(=S)NC(=O)c2ccc(Br)o2)c1`, the B-score is reported as 25 (active).
In the case of `S=c1[nH]c2ccccc2c2ccccc12`, the B-score is reported as 7 (active).
In the case of `CCCOc1ccc(C(=O)C(CCC(CNCC)C(=O)c2ccc(OCCC)cc2)CNCC)cc1` (centres undefined), the B-score is reported as “inactive”.
In the case of `CC(=O)N(CCCN(C)C)c1nc2ccc(C)cc2s1`, the B-score is reported as “inactive”.
With `CCCc1ccc(OCC(=O)NNC(=S)NC(=O)c2ccco2)cc1` the B-score was 10 (active).
For `Cc1cccn2cc(-c3cccc(S(=O)(=O)N4CCCCC4)c3)nc12`, the B-score was “inactive”.
For `CCCCn1c(=S)[nH]c2ncccc2c1=O`, the B-score was 10 (active).
`O=S(=O)(ON(c1ccccc1)S(=O)(=O)c1ccccc1)c1ccccc1` was tested, and the B-score was “inactive”.
For `COc1ccc(CC(=O)n2nc(-c3cccnc3)nc2N)cc1`, the B-score was “inactive”.
In the case of `CCc1ccc(Oc2coc3cc(O)ccc3c2=O)cc1`, the B-score is reported as “inactive”.
With `COc1cc2ccccc2cc1C(=O)N(CCN(C)C)c1nc2c(F)cccc2s1` the B-score was “inactive”.
With `CC(=O)C12CC(C)=C(C)CC1CC1C3CCC4=CC(=O)CCC4(C)C3CCC12C` (centres undefined) the B-score was “inactive”.
In the case of `Fc1cc(F)c2nc(Nc3nc4c(F)cccc4s3)sc2c1`, the B-score is reported as 37 (active).
For `CCc1cc2c(=O)c(-c3ccon3)c(N)oc2cc1OC`, the B-score was “inactive”.
For `Cc1cc(=O)oc2c(C)c(OCC(=O)NCCN3CCOCC3)ccc12`, the B-score was “inactive”.
`CCOC(=O)c1sc(=S)n2c1[nH]c(=O)c1ccc(C(=O)OC)cc12` was tested, and the B-score was 59 (active).
In the case of `CCO[C@H]1OC(C(=O)Nc2ccccc2)=C[C@@H](C2CC2)[C@@H]1CCCO`, the B-score is reported as “inactive”.
With `Cc1cc2occ(CC(=O)NNC(=O)c3ccccc3F)c2cc1C` the B-score was “inactive”.
For `CC1(C)CC[C@]2(C(=O)O)CC[C@]3(C)C(=CCC4[C@@]5(C)CC[C@H](O)C(C)(C)C5[C@H](O)C[C@]43C)[C@@H]2C1` (some centres undefined), the B-score was 10 (active).
With `O=C(Nc1cccn(Cc2ccccc2Cl)c1=O)NC1CCCCC1` the B-score was “inactive”.
With `COc1ccc(C(=O)NNC(=S)NC(=O)c2ccccc2)cc1` the B-score was 10 (active).
For `O=C1CCCc2c1nc(-c1cccc(Cl)c1)n2O`, the B-score was “inactive”.
With `O=c1c2ccccc2[nH]c(=S)n1CCN1CCC(=C(c2ccc(F)cc2)c2ccc(F)cc2)CC1` the B-score was “inactive”.
With `Oc1ccc(N=Nc2nccs2)c(O)c1` the B-score was “inactive”.
In the case of `COc1ccc(NC(=O)C(=O)NCC(c2ccco2)N2CCc3ccccc3C2)cc1` (centres undefined), the B-score is reported as “inactive”.
With `CCc1[nH]nc(C(=O)N2CCCC(CNS(=O)(=O)c3cccs3)C2)c1C` (centres undefined) the B-score was “inactive”.
`CCCCn1c(N)c(N(CCC(C)C)C(=O)CC2OC(=O)c3ccccc32)c(=O)[nH]c1=O` (centres undefined) was tested, and the B-score was “inactive”.
For `Cc1ccn2c(=O)c(C(=O)NCCC3=CCCCC3)c(O)nc2c1`, the B-score was “inactive”.
In the case of `CCN(CC)S(=O)(=O)c1ccc(NC(=O)c2cccnc2Cl)c(NC(=O)c2cccnc2Cl)c1`, the B-score is reported as 13 (active).
For `C/C(Cl)=C\Cn1c(Nc2cccc(C)c2)nc2c1c(=O)n(C)c(=O)n2C`, the B-score was “inactive”.
For `CN(C)CCCn1c(=O)n(Cc2ccccc2)c(=O)c2c3c(sc21)CCCCC3`, the B-score was “inactive”.
For `c1ccc(NCc2cccc3ccccc23)nc1`, the B-score was “inactive”.
For `COc1ccc(-n2c(-c3ccc(OC)c(OC)c3)n[nH]c2=S)cc1`, the B-score was “inactive”.
With `Nc1ccc(N=Nc2ccccc2Cl)c(N)n1` the B-score was “inactive”.
In the case of `COC(=O)Cn1c2ccc(C)cc2c2nc(C)sc21`, the B-score is reported as “inactive”.
For `CCn1c(O)c(N=NC(=O)c2cccc(S(=O)(=O)N3CCCCC3)c2)c2ccccc21`, the B-score was “inactive”.
`O=C(Nc1ccc(F)c([N+](=O)[O-])c1)C1CCCO1` (centres undefined) was tested, and the B-score was “inactive”.
In the case of `O=C(COC(=O)c1ccccc1Br)Nc1nnc(-c2ccccc2)o1`, the B-score is reported as “inactive”.
`CCOc1ccc(N(CC)S(=O)(=O)c2cccc3nsnc23)cc1` was tested, and the B-score was “inactive”.
With `CCC1(C)Cc2c(sc3nc4n(c(=O)c23)CCCS4)CO1` (centres undefined) the B-score was “inactive”.
For `CCc1nccn1CCC(=O)N1CCCC(N2CCN(c3ccccc3F)CC2)C1` (centres undefined), the B-score was “inactive”.
In the case of `CCCCC(=O)Nc1ccc2c(c1)C(=O)NC2=O`, the B-score is reported as “inactive”.
For `Cc1cccc(OCC(=O)NC(=S)Nc2ccccc2N2CCOCC2)c1`, the B-score was “inactive”.
For `O=C(CCN1C(=O)c2ccccc2C1=O)NCCN1CCOCC1`, the B-score was “inactive”.
`C/C(=N/NC(=S)Nc1ccccc1)c1ccc2c(c1)OCO2` was tested, and the B-score was “inactive”.
With `Cc1ccc(S(=O)(=O)N(C)C)cc1NC(=O)COC(=O)/C=C/c1cccs1` the B-score was “inactive”.
With `O=C(Nc1cccc(Cl)c1)Nc1nnc(-c2ccccc2)o1` the B-score was “inactive”.
With `CC(OC(=O)C1CC(=O)N(Cc2ccccc2)C1)C(=O)Nc1ccccc1[N+](=O)[O-]` (centres undefined) the B-score was “inactive”.
In the case of `CCOc1ccc(C(c2c(C)[nH][nH]c2=O)c2c(C)[nH][nH]c2=O)cc1OCC`, the B-score is reported as “inactive”.
In the case of `O=C1NC(c2cccc(Cl)c2)Nc2ccccc21` (centres undefined), the B-score is reported as “inactive”.
With `Cc1oc2cc3oc(=O)ccc3cc2c1C` the B-score was “inactive”.
For `CN(C)c1nc(=Nc2cccc(Cl)c2)ss1`, the B-score was 12 (active).
`CCN(CC)S(=O)(=O)c1ccc(Cl)c(NC(=O)c2ccncc2)c1` was tested, and the B-score was “inactive”.
In the case of `O=C(NNC(=S)NC1CCCCC1)c1ccccc1Cl`, the B-score is reported as “inactive”.
With `CCCC(=O)n1nc(-c2ccccc2)nc1N` the B-score was 20 (active).
With `CC(=O)Nc1sc2c(c1C(c1cccc(F)c1)N1CCN(CCO)CC1)CCCC2` (centres undefined) the B-score was “inactive”.
In the case of `Cc1nn(C)c(C(=O)NNC(=S)NC2CCCCC2)c1Cl`, the B-score is reported as “inactive”.
In the case of `Cc1ccc(S(=O)(=O)Nc2ccc3ncccc3c2)cc1`, the B-score is reported as “inactive”.
For `CC(CC(=O)Nc1ccccc1)n1ccnc1` (centres undefined), the B-score was “inactive”.
For `CCc1ccc(NC(=O)C(=O)NNC(=O)c2cccs2)cc1`, the B-score was 54 (active).
With `Cc1ccc(C(=O)NNC(=O)C(C)Oc2ccc3ccccc3c2)o1` (centres undefined) the B-score was “inactive”.
`CCCCNC(=O)C1CCCNC1=O` (centres undefined) was tested, and the B-score was “inactive”.
With `CN(/N=C/c1ccccc1)C(=S)c1ccccc1` the B-score was “inactive”.
For `Cc1cc(C)nc(N2CCC(C(=O)Nc3ccc4c(c3)OCCO4)CC2)n1`, the B-score was “inactive”.
With `Cc1ccc(NC(=O)c2cc3ccccc3o2)cc1` the B-score was “inactive”.
For `CS(=O)(=O)c1sc(C(=O)NC(=S)Nc2ccc(OC(F)(F)F)cc2)c2c1C=CCC2`, the B-score was 11 (active).
With `O=C(CNS(=O)(=O)c1ccc(Br)s1)NCc1ccc2c(c1)OCO2` the B-score was “inactive”.
`CC1(C)C2CC[C@]3(C)C(CC=C4[C@@H]5C[C@@](C)(CO)CC[C@]5(C(=O)O)CC[C@]43C)[C@@]2(C)CC[C@@H]1O` (some centres undefined) was tested, and the B-score was “inactive”.
With `Cc1ccc(C)c(NC(=O)C(OC(=O)c2ccc(C)s2)c2ccccc2)c1` (centres undefined) the B-score was “inactive”.
With `Cc1ccc(-n2c(C)cc(/C=N\NC(=O)CC(=O)NC(C)C)c2C)cc1` the B-score was “inactive”.
With `C/C(=N\NC(=S)Nc1ccc(C)cc1)c1cc2ccccc2o1` the B-score was 28 (active).
For `O=C(NC1CCCCC1)c1ccc(-c2ccc(Cl)cc2)o1`, the B-score was “inactive”.
With `O=C(COc1cc2oc(=O)c3c(c2cc1Cl)CCC3)NCCCN1CCOCC1` the B-score was “inactive”.
With `Cc1cccc(-n2c(C)cc(/C=N\NC(=O)c3cccs3)c2C)c1` the B-score was “inactive”.
For `Cc1ccc(/C=N/NC(=O)CSc2ccccn2)o1`, the B-score was “inactive”.
In the case of `COc1cccc2cc(C(=O)NCc3ccc(C)cc3)c(=N)oc12`, the B-score is reported as “inactive”.
In the case of `O=C(NC(=S)NC1CCCCC1)c1ccc(Cl)cc1`, the B-score is reported as 9 (active).
`c1ccc(-c2cc3c(NCC4COc5ccccc5O4)ncnc3s2)cc1` (centres undefined) was tested, and the B-score was “inactive”.
With `Cc1ccc(OCC(=O)NCCCNC(=O)c2ccco2)cc1C` the B-score was “inactive”.
In the case of `CC1CCN(c2ccc(-c3ccc(NC(=O)c4ccco4)cc3)nn2)CC1`, the B-score is reported as “inactive”.
With `COC(=O)c1sccc1NC(=O)COc1ccc(Cl)cc1` the B-score was “inactive”.
